This is an account of results in ChEMBL document CHEMBL1773072, “Diosgenin, a plant-derived sapogenin, exhibits antiviral activity in vitro against hepatitis C virus” (J Nat Prod, 2011).

Calls of active or inactive are those of the source. The calls are words filed in the database; no cut-off is given here.

Broadly, the EC50 is the concentration at which the effect is half-maximal.

In series [1] the test system is Hepatitis C virus. The experiment in a line: Antiviral activity against Hepatitis C virus infected in human Ava5 cells assessed as decreased NS3 protein level at […] after 72 hrs by Western blotting. The series is classed as functional, organism-based. As to conditions: Hepacivirus hominis. A digest of the protocol:
(§1)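 Ava5 subgenomic replicon cells (Huh7-derived, HCV genotype 1b NS3–NS5B, neo) are kept in DMEM/10% FBS at 37 °C, 5% CO2 and exposed to compound for 72 h. Cells are washed in PBS and lysed in Tris/NaCl/1% Triton X-100. Lysates are clarified and run on 10% SDS-PAGE, then immunoblotted with anti-NS3; β-actin is the loading control.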
For orientation: Immunoblotting shows a protein as a band on a membrane.

The test system of series [2] is Hepatitis C virus. Put plainly: Antiviral activity against Hepatitis C virus infected in human Ava5 cells assessed as decreased NS3 protein level at 5 uM after 72 hrs by Western blotting. The series is classed as functional, organism-based. Particulars: Hepacivirus hominis. The gist of the method: as §1
The subject of series [3] is Hepatitis C virus. The experiment in a line: Antiviral activity against Hepatitis C virus infected in human Ava5 cells expressing EG(delta4AB)SEAP reporter gene assessed as decreased viral replication measured as SEAP activity by Phospha-Light assay. The series is classed as functional, organism-based, Hepacivirus hominis. A digest of the protocol: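 Ava5-EG(Δ4AB)SEAP reporter cells seeded 6×10^3/well, after 24 h dosed with a concentration series. At 48 h medium replaced with fresh medium at same concentrations, incubated 24 h more. Secreted alkaline phosphatase in medium measured by chemiluminescent kit. EC50 from dose–response; three replicate wells, means ± SD.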

The target of series [4] is Signal transducer and activator of transcription 3 (Homo sapiens) (UniProt P40763). Put plainly: Inhibition of STAT3 phosphorylation at Tyr 705 in human Ava5 cells after 72 hrs by Western blotting. The format is cell-based. A digest of the protocol:
(§2)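 Ava5 cells incubated with a concentration series for 72 h. Whole-cell extracts were Western blotted with antibodies to STAT3 phosphorylated at Tyr705 and to total STAT3, with β-actin as loading control.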

A short description of series [5]: Cytotoxicity against Hepatitis C virus infected human Ava5 cells assessed as cell viability after 5 days by MTS assay in presence of IFN-alpha. The format is cell-based. As to conditions: ava5, 120 h.
A short description of series [6]: Cytotoxicity against Hepatitis C virus infected human Ava5 cells assessed as cell viability after 5 days by MTS assay. The format is cell-based. Particulars: ava5, 120 h. A digest of the protocol:
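Cells seeded, incubated overnight at 37 °C, 5% CO2, then medium replaced with compound-containing medium across a concentration range for five days. Viability by MTS colorimetric read at 490 nm after 2 h reagent incubation; ethanol as solvent control. Means ± SD.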
Background: Tetrazolium dyes change colour on reduction, which living cells bring about.

The subject of series [7] is Hepatitis C virus. The experiment in a line: Antiviral activity against Hepatitis C virus infected in human Ava5 cells assessed as decreased NS3 protein level at 5 uM after 72 hrs by Western blotting in presence of IFN-alpha. The format is functional, organism-based. As to conditions: Hepacivirus hominis. The gist of the method:
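Ava5 replicon cells given compound (5 μM) or IFN-α (5, 10, 50 IU/mL), alone and combined, for 72 h. BILN 2061 served as NS3/4A inhibitor positive control. Washed cells stored at -80 °C, then lysates Western blotted for NS3 with β-actin as internal standard.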

Series [8] has as its system Hepatitis C virus. The experiment in a line: Antiviral activity against Hepatitis C virus infected in human Ava5 cells expressing EG(delta4AB)SEAP reporter gene assessed as decreased NS3 protein level after 72 hrs by Western blotting. The series is classed as functional, organism-based. Particulars: Hepacivirus hominis. A digest of the protocol: as §1
In the next series the test system is Huh-7. The experiment in a line: Cytotoxicity against Hepatitis C virus JFH-1 infected human HuH7 cells. The series is classed as cell-based.
The target of series [9] is Signal transducer and activator of transcription 3 (Homo sapiens) (UniProt P40763). The experiment in a line: Effect on STAT3 protein production in human Ava5 cells after 72 hrs by Western blotting. The series is classed as cell-based. The gist of the method:
as §2

The subject of series [10] is Hepatitis C virus. The experiment in a line: Antiviral activity against Hepatitis C virus infected in human Ava5 cells expressing EG(delta4AB)SEAP reporter gene assessed as decreased viral RNA level after 72 hrs by RTqPCR analysis. The series is classed as functional, organism-based. As to conditions: Hepacivirus hominis. The gist of the method: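 Ava5 cells seeded 1.5×10^5/well, incubated overnight, treated with a concentration series for 72 h. Total RNA TRIzol-extracted; HCV genotype 1b RNA quantified by SYBR Green RT-qPCR. Levels expressed relative to untreated cells (100%); triplicate, means ± SD.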

The subject of series [11] is Hepatitis C virus. The experiment in a line: Antiviral activity against Hepatitis C virus JFH-1 infected in human Huh7 cells expressing G(delta4AB)SEAP reporter gene assessed as decreased NS3 protein level at 20 uM after 8 days by Western blotting. The format is functional, organism-based. As to conditions: Hepacivirus hominis, Huh-7. The gist of the method:
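Huh7-EG(Δ4B5A)SEAP cells seeded 5×10^4/well, incubated overnight, then infected with HCV JFH-1 (genotype 2a) at MOI 0.02 for 6 h. Unbound virus removed by medium replacement, then compound at 20 μM in basal medium for 7 days. Intracellular NS3 in lysates detected by Western blot.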
On the technique in general: Reporter assays use an easily measured gene product as a stand-in for the process of interest.

Chain of Signal transducer and activator of transcription 3 (Homo sapiens) (P40763 whole entry): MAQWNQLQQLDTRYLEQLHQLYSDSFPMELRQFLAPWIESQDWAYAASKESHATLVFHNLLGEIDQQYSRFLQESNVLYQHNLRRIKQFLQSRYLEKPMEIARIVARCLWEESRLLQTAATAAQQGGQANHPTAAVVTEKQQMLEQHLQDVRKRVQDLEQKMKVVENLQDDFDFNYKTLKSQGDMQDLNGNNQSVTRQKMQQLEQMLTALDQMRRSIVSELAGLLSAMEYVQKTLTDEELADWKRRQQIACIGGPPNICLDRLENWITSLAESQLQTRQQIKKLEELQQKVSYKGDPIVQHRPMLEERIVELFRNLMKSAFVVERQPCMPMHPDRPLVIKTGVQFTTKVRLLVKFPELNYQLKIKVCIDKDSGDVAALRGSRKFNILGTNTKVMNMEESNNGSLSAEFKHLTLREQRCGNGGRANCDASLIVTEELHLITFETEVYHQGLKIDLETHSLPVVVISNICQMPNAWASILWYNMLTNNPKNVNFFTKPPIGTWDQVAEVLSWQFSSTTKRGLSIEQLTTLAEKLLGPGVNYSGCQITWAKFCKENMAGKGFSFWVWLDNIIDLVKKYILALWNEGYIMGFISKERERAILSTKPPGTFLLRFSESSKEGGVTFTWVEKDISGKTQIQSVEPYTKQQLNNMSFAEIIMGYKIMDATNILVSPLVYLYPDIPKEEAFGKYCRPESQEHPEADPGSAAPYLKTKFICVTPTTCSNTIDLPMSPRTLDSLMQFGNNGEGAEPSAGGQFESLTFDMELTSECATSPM

`COc1ccc2c(O[C@@H]3C[C@H]4C(=O)N[C@]5(C(=O)O)C[C@H]5/C=C\CCCCC[C@H](NC(=O)OC5CCCC5)C(=O)N4C3)cc(-c3csc(NC(C)C)n3)nc2c1`: the outcome in the series with Hepatitis C virus [1] was Active.

Consider `C[C@@H]1CC[C@@]2(OC1)O[C@H]1C[C@H]3[C@@H]4CC=C5C[C@@H](O)CC[C@]5(C)[C@H]4CC[C@]3(C)[C@H]1[C@@H]2C` [DISOGENIN], for which the outcome with Hepatitis C virus [2], with Hepatitis C virus [7] and in the series with Hepatitis C virus [11] was Active. Further, in the series on Hepatitis C virus [3], the EC50 turned out to be 3.8 µM. The Activity entry with Hepatitis C virus [3] (Hepacivirus hominis) was “Dose-dependent effect”; in series [5] it was “Non-toxic”; in [6], “Non-toxic”; with Hepatitis C virus [8] it was “Dose-dependent effect”; in the series with Huh-7 it was “Non-toxic”; in the series on Hepatitis C virus [10] it was “Dose-dependent effect”. In addition, the inhibition entry in [4] was “Dose-dependent effect”. Moreover, in [9], the result was inactive.
